Experiments:
[1] = test system: KB; experiment: Cytotoxicity against human KB cells after 48 hrs by MTT assay; format: functional, cell-based
[2] = Cytotoxicity against human multidrug-resistant KB-C2 cells after 48 hrs by MTT assay; format: functional, cell-based; settings: KB-C2, 48 h
In short: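 Seeded 5 × 10³ cells/well, preincubated 24 h, then compounds at 2, 10, 50, 100 µg/mL in medium (0.5% DMSO final) for 48 h. MTT 0.5 mg/mL for 4 h, formazan dissolved in DMSO, OD 540 nm; IC50 relative to vehicle controls.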

## CC(=O)O[C@@H]1C[C@@H]2[C@@]3(C)CC[C@@H](OC(=O)CC(=O)NCc4ccccc4)C(C)(C)[C@@H]3CC[C@@]2(C)[C@]2(C)CC[C@H]([C@]3(C)CC[C@H](C(C)(C)OC(=O)C(=O)NCc4ccccc4)O3)[C@@H]12
[1]
  IC50: > 100 µM
[2]
  IC50: > 100 µM

## CCCCNC(=O)CC(=O)O[C@@H]1CC[C@]2(C)[C@H]3C[C@@H](OC(C)=O)[C@@H]4[C@@H]([C@]5(C)CC[C@H](C(C)(C)O)O5)CC[C@@]4(C)[C@]3(C)CC[C@H]2C1(C)C
[1]
  IC50: 24.9 µM
[2]
  IC50: 24.4 µM

## CCCNC(=O)CC(=O)O[C@@H]1CC[C@]2(C)[C@H]3C[C@@H](OC(C)=O)[C@@H]4[C@@H]([C@]5(C)CC[C@H](C(C)(C)O)O5)CC[C@@]4(C)[C@]3(C)CC[C@H]2C1(C)C
[1]
  IC50: 46.1 µM
[2]
  IC50: 40.8 µM

## CC(C)OC(=O)CC(=O)O[C@@H]1CC[C@]2(C)[C@H]3CC[C@@H]4[C@@H]([C@]5(C)CC[C@H](C(C)(C)O)O5)CC[C@@]4(C)[C@]3(C)CC[C@H]2C1(C)C
[1]
  IC50: > 100 µM
[2]
  IC50: > 100 µM

## CCCOC(=O)CC(=O)O[C@@H]1CC[C@]2(C)[C@H]3C[C@@H](OC(C)=O)[C@@H]4[C@@H]([C@]5(C)CC[C@H](C(C)(C)O)O5)CC[C@@]4(C)[C@]3(C)CC[C@H]2C1(C)C
[1]
  IC50: 27.8 µM
[2]
  IC50: 67.8 µM

## CC(=O)O[C@@H]1C[C@@H]2[C@@]3(C)CC[C@@H](OC(=O)CC(=O)OCC(C)C)C(C)(C)[C@@H]3CC[C@@]2(C)[C@]2(C)CC[C@H]([C@]3(C)CC[C@H](C(C)(C)O)O3)[C@@H]12
[1]
  IC50: 33.3 µM
[2]
  IC50: > 100 µM

## CC(=O)O[C@@H]1C[C@@H]2[C@@]3(C)CC[C@@H](OC(=O)CC(=O)OC(C)(C)C)C(C)(C)[C@@H]3CC[C@@]2(C)[C@]2(C)CC[C@H]([C@]3(C)CC[C@H](C(C)(C)O)O3)[C@@H]12
[1]
  IC50: 31.5 µM
[2]
  IC50: > 100 µM

## COc1ccc(CCN(C)CCCC(C#N)(c2ccc(OC)c(OC)c2)C(C)C)cc1OC (stereo not given)
[2]
  IC50: > 100 µM

## CC(C)COC(=O)CC(=O)O[C@@H]1CC[C@]2(C)[C@H]3CC[C@@H]4[C@@H]([C@]5(C)CC[C@H](C(C)(C)O)O5)CC[C@@]4(C)[C@]3(C)CC[C@H]2C1(C)C
[1]
  IC50: 97 µM
[2]
  IC50: > 100 µM

## CC(=O)O[C@@H]1C[C@@H]2[C@@]3(C)CC[C@@H](OC(=O)CC(=O)OC(C)C)C(C)(C)[C@@H]3CC[C@@]2(C)[C@]2(C)CC[C@H]([C@]3(C)CC[C@H](C(C)(C)O)O3)[C@@H]12
[1]
  IC50: 74.6 µM
[2]
  IC50: > 100 µM

## CCOC(=O)CC(=O)O[C@@H]1CC[C@]2(C)[C@H]3C[C@@H](OC(C)=O)[C@@H]4[C@@H]([C@]5(C)CC[C@H](C(C)(C)O)O5)CC[C@@]4(C)[C@]3(C)CC[C@H]2C1(C)C
[1]
  IC50: 39.1 µM
[2]
  IC50: 64.3 µM

## CC(=O)O[C@@H]1C[C@@H]2[C@@]3(C)CC[C@@H](OC(=O)CC(=O)Nc4ccccc4)C(C)(C)[C@@H]3CC[C@@]2(C)[C@]2(C)CC[C@H]([C@]3(C)CC[C@H](C(C)(C)O)O3)[C@@H]12
[1]
  IC50: 28.3 µM
[2]
  IC50: 26.2 µM

## CCCCCCCOC(=O)CC(=O)O[C@@H]1CC[C@]2(C)[C@H]3CC[C@@H]4[C@@H]([C@]5(C)CC[C@H](C(C)(C)O)O5)CC[C@@]4(C)[C@]3(C)CC[C@H]2C1(C)C
[1]
  IC50: > 100 µM
[2]
  IC50: > 100 µM

## CCCCCNC(=O)CC(=O)O[C@@H]1CC[C@]2(C)[C@H]3C[C@@H](OC(C)=O)[C@@H]4[C@@H]([C@]5(C)CC[C@H](C(C)(C)OC(=O)C(=O)NCCCCC)O5)CC[C@@]4(C)[C@]3(C)CC[C@H]2C1(C)C
[1]
  IC50: > 100 µM
[2]
  IC50: > 100 µM

## CCCCCCCCOC(=O)CC(=O)O[C@@H]1CC[C@]2(C)[C@H]3CC[C@@H]4[C@@H]([C@]5(C)CC[C@H](C(C)(C)O)O5)CC[C@@]4(C)[C@]3(C)CC[C@H]2C1(C)C
[1]
  IC50: > 100 µM
[2]
  IC50: > 100 µM

## COc1cc2c(c(OC)c1OC)-c1ccc(OC)c(=O)cc1[C@@H](NC(C)=O)CC2 [COLCHICINE]
[2]
  IC50: 10.9 µM
